Screens from PubChem.
RanGTP-Imp inh = inhibitors of RanGTP-importin-beta interaction, primary screen, biochemical, FRET, CFP-Ran, YFP-importin-beta, homogeneous; cell-free CFP-Ran/YFP-importin-beta FRET ratio; inhibition, % (no concentration beside the values); actives 1.1% (n = 300,000);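 active = more than half of the replicate wells show a fall in the fluorescence ratio signal beyond about 16%, limit read from the data, passing the limit was not always enough; inconclusive = exactly half of the replicate wells pass the set limit; inactive = fewer than half of replicates pass the limit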;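 note: 0% = DMSO wells and 100% = Ran loaded with GDP instead of GTP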
FAS TE block = blocks the thioesterase domain of human fatty acid synthase; P49327; recombinant FAS-TE, OMFH fluorogenic substrate, fluorescence endpoint; inhibition, % at 15 µM; actives 0.67% (n = 360,000); AID 602261;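 active = compounds whose normalised, plate-corrected inhibition of enzyme fluorescence in the single-dose primary screen is 50% or more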;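 note: 0% = DMSO with enzyme and 100% = substrate without enzyme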
Target sequence (P49327 whole entry, looked up, the tested form may be a part): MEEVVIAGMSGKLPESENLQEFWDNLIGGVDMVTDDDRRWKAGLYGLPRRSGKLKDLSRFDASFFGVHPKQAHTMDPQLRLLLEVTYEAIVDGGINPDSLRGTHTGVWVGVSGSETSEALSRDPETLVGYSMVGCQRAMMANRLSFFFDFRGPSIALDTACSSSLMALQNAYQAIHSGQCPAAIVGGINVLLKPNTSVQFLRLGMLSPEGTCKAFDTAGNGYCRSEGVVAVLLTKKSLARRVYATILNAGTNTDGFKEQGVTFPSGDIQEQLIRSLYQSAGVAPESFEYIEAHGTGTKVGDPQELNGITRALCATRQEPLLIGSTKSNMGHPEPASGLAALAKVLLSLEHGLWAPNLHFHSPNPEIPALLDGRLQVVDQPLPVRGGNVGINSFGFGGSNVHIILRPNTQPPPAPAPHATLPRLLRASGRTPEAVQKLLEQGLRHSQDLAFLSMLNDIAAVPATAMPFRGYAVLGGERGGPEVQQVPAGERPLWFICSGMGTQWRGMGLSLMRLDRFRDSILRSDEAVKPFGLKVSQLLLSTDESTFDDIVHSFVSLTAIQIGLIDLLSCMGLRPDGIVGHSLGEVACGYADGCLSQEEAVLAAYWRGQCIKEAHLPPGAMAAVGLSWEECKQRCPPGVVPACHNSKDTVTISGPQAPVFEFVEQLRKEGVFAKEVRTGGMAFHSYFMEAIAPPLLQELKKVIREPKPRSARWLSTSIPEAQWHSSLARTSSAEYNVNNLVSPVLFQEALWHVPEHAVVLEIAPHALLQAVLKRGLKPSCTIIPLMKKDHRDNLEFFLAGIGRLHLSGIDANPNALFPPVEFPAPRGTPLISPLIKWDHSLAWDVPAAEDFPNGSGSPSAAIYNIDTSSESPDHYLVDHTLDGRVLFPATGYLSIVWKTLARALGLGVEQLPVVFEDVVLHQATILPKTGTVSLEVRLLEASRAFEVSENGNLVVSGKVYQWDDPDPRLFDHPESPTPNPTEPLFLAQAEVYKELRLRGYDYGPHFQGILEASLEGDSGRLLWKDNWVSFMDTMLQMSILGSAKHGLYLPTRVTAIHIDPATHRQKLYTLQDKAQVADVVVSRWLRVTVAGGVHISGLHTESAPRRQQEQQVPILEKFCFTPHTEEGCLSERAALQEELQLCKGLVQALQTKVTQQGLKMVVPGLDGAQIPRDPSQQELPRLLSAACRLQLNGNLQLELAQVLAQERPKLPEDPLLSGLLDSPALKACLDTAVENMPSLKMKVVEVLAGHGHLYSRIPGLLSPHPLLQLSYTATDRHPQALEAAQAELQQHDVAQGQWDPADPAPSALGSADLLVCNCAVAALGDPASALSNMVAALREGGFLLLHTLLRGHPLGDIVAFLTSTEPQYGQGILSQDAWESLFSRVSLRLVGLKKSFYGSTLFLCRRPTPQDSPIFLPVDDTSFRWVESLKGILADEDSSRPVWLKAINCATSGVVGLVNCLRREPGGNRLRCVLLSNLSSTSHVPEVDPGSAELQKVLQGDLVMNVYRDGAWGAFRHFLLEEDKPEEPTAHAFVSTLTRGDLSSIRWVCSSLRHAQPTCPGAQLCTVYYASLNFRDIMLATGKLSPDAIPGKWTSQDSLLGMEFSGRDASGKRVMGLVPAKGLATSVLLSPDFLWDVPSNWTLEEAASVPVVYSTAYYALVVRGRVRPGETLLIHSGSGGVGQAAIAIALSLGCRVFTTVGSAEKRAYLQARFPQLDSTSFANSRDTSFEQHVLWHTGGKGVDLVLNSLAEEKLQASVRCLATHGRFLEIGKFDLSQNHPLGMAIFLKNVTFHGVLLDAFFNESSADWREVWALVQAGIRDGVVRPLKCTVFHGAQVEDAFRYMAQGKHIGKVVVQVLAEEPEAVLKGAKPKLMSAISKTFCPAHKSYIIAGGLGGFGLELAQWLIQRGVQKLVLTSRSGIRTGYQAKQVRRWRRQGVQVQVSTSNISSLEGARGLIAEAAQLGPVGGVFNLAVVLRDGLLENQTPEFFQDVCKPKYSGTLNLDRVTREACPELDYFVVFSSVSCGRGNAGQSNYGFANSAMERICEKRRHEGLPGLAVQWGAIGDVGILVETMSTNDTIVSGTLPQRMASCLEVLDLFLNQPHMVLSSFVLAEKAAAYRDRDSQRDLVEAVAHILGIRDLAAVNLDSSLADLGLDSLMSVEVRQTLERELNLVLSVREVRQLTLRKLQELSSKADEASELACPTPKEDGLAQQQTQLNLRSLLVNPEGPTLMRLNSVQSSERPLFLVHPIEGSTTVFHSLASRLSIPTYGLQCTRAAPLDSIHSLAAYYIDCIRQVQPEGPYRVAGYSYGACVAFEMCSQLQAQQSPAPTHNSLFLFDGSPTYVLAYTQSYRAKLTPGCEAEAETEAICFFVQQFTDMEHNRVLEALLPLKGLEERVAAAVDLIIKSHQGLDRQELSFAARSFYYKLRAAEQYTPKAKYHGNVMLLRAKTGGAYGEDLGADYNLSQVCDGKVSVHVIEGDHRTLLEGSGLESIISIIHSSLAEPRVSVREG
Runt-SMMHC FRET = inhibitors of human RUNX1 Runt domain binding to CBFb-SMMHC; Q01196+Q13951; Cerulean-Runt/Venus-CBFb-SMMHC FRET ratio 530/480, 1 h; inhibition, % at 20 µM; actives 0.74% (n = 220,000);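 active = mean inhibition across duplicate retests at 20 µM reaching about 50%, limit read from the data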;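 note: 0% = DMSO wells and 100% = wells with excess untagged CBFb-SMMHC; inhibitors lower the FRET ratio by blocking Runt binding to CBFb-SMMHC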
Runt-CBFb FRET = blocks binding of human RUNX1 Runt domain to CBFb; Q01196+Q13951; Cerulean-Runt/Venus-CBFb FRET ratio 530/480, 1 h; inhibition, % at 20 µM; actives 0.46% (n = 220,000); AID 1496;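 active = inhibition over about 50% at 20 µM in the single-dose screen, limit read from the data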;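 note: 0% = DMSO wells and 100% = excess unlabeled CBFb competitor control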
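Doses: 20 µM compound in 1% DMSO | Material: Cerulean-labeled Runt domain protein | Amount: Each fluorescent fusion protein 100 nM | Schedule: Two 1 h room-temperature incubations shielded from light | Measured by: FRET fluorescence | Evaluation: Loss of energy transfer signal | Controls: Unlabeled CBFb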
m-calpain inh = blocks pig calpain II enzyme activity | purified calpain II, fluorogenic peptide substrate, 30 min | inhibition, % at 16 µM | actives 0.37% (n = 220,000) | AID 1236;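 active = inhibition above about 50%, limit read from the data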
FAS-TE conf = confirmation of human fatty acid synthase thioesterase inhibitors; shares compounds with FAS TE block; recombinant FAS-TE, OMFH fluorogenic substrate, fluorescence; inhibition, % at 15 µM; actives 45% (n = 2,300); AID 624325;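 active = compounds inhibiting the enzyme by at least 50% at 15 µM in any one of the replicates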;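 note: 0% = enzyme with DMSO only and 100% = wells lacking enzyme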
An asterisk follows results filed as active; i = inactive; ? = inconclusive; / = not tested or not shown. Compounds with a hit are over-represented: about 2.1% of the library has one in this group of screens.

SMILES	RanGTP-Imp inh	FAS TE block	Runt-SMMHC FRET	Runt-CBFb FRET	m-calpain inh	FAS-TE conf
O=C(Nc1nccs1)c1ccc(S(=O)(=O)N2CCOCC2)cc1	-2.8	-3.5	3.4	1.5	2.4	/
COc1cccc(CN(C)C(=O)CN2C(=O)NC(c3ccccc3)(c3ccccc3)C2=O)c1	/	13.2	/	/	/	/
Cc1csc(NC(=O)C2CCN(S(=O)(=O)c3ccc4c(c3)oc(=O)n4C)CC2)n1	-4.2	58.9*	1.4	0.5	8.1	67.8*
O=C(Cn1cc([N+](=O)[O-])ccc1=O)NCC1COc2ccccc2O1 (stereo unspecified)	/	52.2*	/	/	/	54.6*
COCCC(=O)N1CCC(Oc2ccc(C(=O)NC3CCOC(C)(C)C3)cc2)CC1 (stereo unspecified)	1.7	-2.5	/	/	/	/
COc1ccccc1N1C(=O)Cc2ccccc2C1=O	?	26.1	/	/	/	/
O=C(CCNC(=O)c1ccc([N+](=O)[O-])cc1)NCCC1=CCCCC1	1.1	75.5*	/	/	/	83.3*
CC(C)COc1ccc(C(=O)N/C(=C/c2cccc([N+](=O)[O-])c2)C(=O)O)cc1	3.1	56.8*	-0.6	-0.8	-2.7	59.5*
COc1ccc([C@H]2CC(=O)C=C(c3ccc(Cl)c(C(F)(F)F)c3)C2)cc1	/	53.8*	/	/	/	-1.1
NS(=O)(=O)c1ccc(CCNC(=O)CCCCCNc2nc(=S)[nH]c3ccccc23)cc1	5.3	/	2.0	-0.6	2.5	/
CC(C(=O)N1c2ccccc2CC1C)N1CCN(S(=O)(=O)c2ccccc2F)CC1 (stereo unspecified)	/	5.0	/	/	/	/
CCCNC(=O)c1nnsc1S(=O)(=O)c1ccc(Cl)cc1	/	52.9*	2.2	12.2	20.3	70.2*
COC(=O)c1cc(C)nc(N)c1C#N	2.1	-4.9	10.0	9.2	i	/
COc1ccc(-c2nn(-c3ccccc3)cc2C(=O)N2CCN(S(=O)(=O)c3ccccc3[N+](=O)[O-])CC2)cc1	/	78.5*	/	/	/	25.5
Cc1cccc(Cn2c(C)nc3ccc([N+](=O)[O-])cc3c2=O)c1	5.7	40.3	/	/	/	/
CCc1ccc(NC(=S)/N=C(\N)Nc2nc(C)c3cc(CC)ccc3n2)cc1	?	14.5	1.3	2.6	-23.9	/
Nc1c(Cl)cc(-c2csc(N3CCCC3c3nc4cc(Cl)c(N5CCCCC5)cc4n3CCOCCO)n2)cc1Cl (stereo unspecified)	0.2	69.6*	/	/	/	18.3
CN(C)S(=O)(=O)c1ccc(-c2csc(-c3cccnc3)n2)cc1	4.9	75.3*	1.0	-0.5	23.9	78.4*
Cc1cc(C)n2nc(C(=O)N3CCCC(Nc4ccc(F)c(F)c4)C3)cc2n1 (stereo unspecified)	-1.9	-2.3	/	/	/	/
Cc1ccc(C(C)C)c(OCC(=O)Nc2cccc(S(=O)(=O)NC3=NCCCCC3)c2)c1	5.2	17.5	/	/	/	/
Cc1cccc(OCc2nnc(SCC(=O)NCc3ccc4c(c3)OCO4)o2)c1	/	-1.1	/	/	/	/
Cc1cccc(NC(=S)N2CCCCC2c2cccnc2)c1C (stereo unspecified)	3.1	-2.3	-0.9	1.0	-16.3	/
Cc1ccc(-c2nnc3ccc(SCC(=O)N4CCCc5ccccc54)nn23)cc1	-6.6	73.7*	-1.9	-6.2	-0.1	70.0*
Cc1ccc(S(=O)(=O)N2CCN(C(=O)c3ccc(N4CCC(C)CC4)c([N+](=O)[O-])c3)CC2)cc1	/	54.5*	/	/	/	13.7
Cc1ccc(CNC(=O)COc2ccc(S(=O)(=O)N3CCCC3)cc2)cc1	-9.1	10.6	/	/	/	/
SMILES	RanGTP-Imp inh	FAS TE block	Runt-SMMHC FRET	Runt-CBFb FRET	m-calpain inh	FAS-TE conf
O=C(Cc1ccccc1)NNC(=O)Cc1ccccc1	1.4	-2.9	3.2	0.2	-1.3	/
COc1ccc(-c2csc(N3C(=O)C4C5c6ccccc6C(c6ccccc65)C4C3=O)n2)cc1 (stereo unspecified)	2.3	63.2*	5.5	2.9	3.4	33.8
COc1ccc(C2/C=C\CN(S(=O)(=O)c3cccc4cccnc34)CC(=O)N2Cc2ccc(F)cc2)cc1 (stereo unspecified)	-0.2	15.8	1.3	-2.4	-25.6	/
O=C(NCc1cccnc1)c1cccc(S(=O)(=O)NCc2ccccc2)c1	0.5	-5.9	/	/	/	/
Cc1cc(C)cc(NC(=O)CCNC(=O)c2ccc([N+](=O)[O-])cc2)c1	-4.1	69.1*	/	/	/	16.0
COC(=O)C1=C(C(=O)OC)[C@]2([C@H]3CCCCN[C@@H](Cc4ccccc4)C(=O)N3Cc3ccccc3)C=C[C@H]1O2	/	75.0*	/	/	/	11.2
C=CCNC(=O)N1C2=NC(C(=O)OC)=C(C(=O)OC)[C@@H]3N(Cc4ccccc4)c4ccccc4[C@]23C[C@H]1C(=O)OC	0.8	6.0	/	/	/	/
COc1ccccc1N(C(=O)c1cncc(Br)c1)c1nc(-c2ccc(C)cc2)cs1	2.4	55.8*	2.2	1.1	-25.5	8.9
C/C(=N\NC(=O)c1ccccc1)c1ccc(NC(=O)c2cccs2)cc1	6.6	-10.2	2.0	0.5	30.0	/
COc1ccc(OC)c(COC(=O)c2cc([N+](=O)[O-])ccc2N2CCOCC2)c1	/	54.5*	/	/	/	51.1*
O=C(CSc1nc2ccccc2c(=O)n1-c1ccc(F)cc1F)Nc1ccc2c(c1)CCC2	-0.5	53.9*	1.9	-3.4	-14.7	12.1
Cc1cccc(COCC(CC(C)C)N2CCN(C(=O)c3ccc(C(F)(F)F)cc3)CCC2=O)c1 (stereo unspecified)	4.1	16.5	-7.1	-15.2	24.0	/
Cc1cccc(NC(=S)N=Nc2c(O)n(C)c3ccc(S(=O)(=O)N4CCOCC4)cc23)c1	4.1	58.9*	-7.4	-4.0	-41.4	24.3
Cc1c(Cl)c([N+](=O)[O-])nn1CCCC(=O)Nc1cccc(Cl)c1	-0.5	50.9*	-0.7	-1.3	4.9	42.0*
COc1ccc(-c2cc(C(=O)Nc3nc4ccccc4s3)c3ccccc3n2)cc1OC	-0.3	82.2*	-11.7	-7.2	-40.5	22.8
S=c1[nH]nc(COc2ccc(Cl)cc2)n1C1CCCCC1	2.3	11.9	24.0	9.1	32.1	/
CCCNC(=O)c1nnsc1S(=O)c1ccc(Cl)cc1 (stereo unspecified)	12.1	14.1	12.8	15.1	0.5	/
Cn1c(SCc2ccccc2)nc(C(F)(F)F)cc1=O	7.1	21.3	2.2	-1.4	3.0	/
COC(=O)c1cccc(NC(=O)c2cccc(-n3cnnn3)c2)c1	/	5.3	/	/	/	/
Cc1cccc(N2C(=O)N3[C@H](c4ccc(Br)cc4)[C@@H]4C(=O)N(C(C)(C)C)C(=O)[C@@H]4[C@]3(Cc3ccc(Cl)cc3)C2=O)c1	?	89.0*	/	/	/	44.7
